Reference: article PMC11437748 (Computational and Structural Biotechnology Journal, 2024)
Bridges are numbered along the chain shown (N, C = ends). Where no end group is shown, it is not given here.

Tests used:
[1] = system: tested Gram-positive bacteria; experiment: Geometric mean of MICs and TI, Gram-positive bacteria; assay type: cell-based; details: geometric mean of the MICs against tested Gram-positive bacteria
In short: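 Broth dilution against S. aureus NCTC 10788, MRSA NCTC 12493 and E. faecalis NCTC 12697. Overnight cultures subcultured to OD550 0.23 (about 1×10^8 cfu/ml), then diluted to 5×10^5 cfu/ml. Test compound at 1–128 μM, 37 °C, 18 h, growth read at 550 nm. MIC = lowest concentration with no growth. Three independent runs in triplicate. Geometric mean taken across the MICs.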

E. coli 8739 = experiment: Salt sensitivity assay; assay type: cell-based, Escherichia coli; details: three independent repeats
In short: (§1)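 MIC/MBC measured in MHB supplemented with salts, including 150 mM NaCl, 2 mM CaCl₂ or 1 mM MgCl₂. Gram-negative cultures subcultured to OD550 0.4, then diluted to 5×10^5 cfu/ml. Test compound 1–128 μM, 37 °C, 18 h, growth at 550 nm. MBC: wells spotted on agar for 18 h at 37 °C; lowest concentration with no colonies. Three independent repeats.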

E. coli 13846 = experiment: Salt sensitivity assay; assay type: cell-based, Escherichia coli; details: three independent repeats
In short: as §1

E. coli 2340 [2] = experiment: Salt sensitivity assay; assay type: cell-based, Escherichia coli; details: three independent repeats
In short: as §1

[3] = system: E. coli 8739, E. coli 13846, and E. coli 2340; experiment: Time-killing kinetic assay; assay type: cell-based, Escherichia coli
In short: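 E. coli at 10^6 CFU/ml mixed with test compound at 1×, 2× or 4× MIC. 10 µl aliquots taken into PBS at 0, 5, 10, 20, 30, 60, 90, 120 and 180 min and plated on agar. Colonies counted after 24 h incubation. Three independent sessions, three replicates each.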

[4] = system: three tested E. coli strains; experiment: NPN assay, outer membrane permeabilisation; assay type: cell-based, Escherichia coli; details: 1 × MIC, 2 × MIC, 4 × MIC; 37 °C, 2 h
In short: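 Log-phase E. coli pelleted at 3000g for 10 min and washed three times in 5 mM HEPES pH 7.2 with 5 mM glucose. Resuspended at 1×10^7 CFU/ml with NPN and test compound at 1×, 2× or 4× MIC. Incubated at 37 °C for 2 h, then fluorescence read at […]. Melittin set 100 % and buffer 0 % permeability. Three independent runs.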

[5] = system: E. coli plasmid DNA (pBR322); experiment: DNA binding assay; set-up: species or system Escherichia coli; details: 100 ng plasmid DNA, 37 °C, 1 h, agarose gel electrophoresis
In short: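 Gel retardation: test compound (final 1–32 μM) incubated with 100 ng E. coli plasmid DNA at 37 °C for 1 h. Buffer: 1 mM EDTA, 10 mM Tris-HCl pH 8.0, 5 % glucose, 50 μg/ml BSA, 20 mM KCl. Resolved by agarose gel electrophoresis in 1 × TAE. A known DNA-binding peptide at equal concentrations served as control.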

E. coli 2340 [6] = experiment: In vivo antibacterial study, G. mellonella larvae model; set-up: species or system Galleria mellonella; details: five days; 10, 20, 40 mg/kg; ten larvae per group
In short: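 Galleria mellonella larvae injected in the last right proleg with E. coli suspension (1×10^7 CFU/ml). Test compound given 1 h later at 10, 20 or 40 mg/kg. Larvae kept at 37 °C for five days, survival scored daily, ten larvae per group. Rifampin 20 mg/kg was the positive control and sterile PBS the negative control. Three independent experiments.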

[7] = Secondary structure analysis by CD spectrometry; assay type: physicochemical; details: for α helix (%) NH4AC: 50 µM peptide in 10 mM NH4AC; for α helix (%) NH4AC / α helix (%) TFE: CD 190 to 260 nm, K2D3 estimate; for α helix (%) TFE: 50 µM peptide in 50 % TFE (v/v, in 10 mM NH4AC)
In short: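 CD spectra of test compound (final 50 µM) in 10 mM ammonium acetate, in 50 % TFE (v/v, in 10 mM ammonium acetate), or with LPS O26:B6 (100 µM) in 10 mM ammonium acetate. Scanned 190–260 nm at 100 nm/min, 1 nm bandwidth, 0.5 nm data pitch. Helix content estimated with K2D3.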

tested E. coli strains = experiment: ONPG assay, inner membrane permeabilisation; assay type: cell-based, Escherichia coli; details: E. coli 8739
In short: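 E. coli grown in LB with 2 % lactose to log phase, then pelleted. Incubated with test compound while absorbance at 460 nm was monitored continuously at 37 °C. Untreated cells, melittin and solvent-only groups included. Three independent runs, three replicates each.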

## FFPKVAGVAAKVLKKFCTISKKC (disulfide 17-23 (inferred)) [des-Ala^16-[Lys^4]brevinin−1pl]
[1]
  GM G+: 80.63 µM
E. coli 8739; 4 µM FeCl3 in MHB medium
  MBC: 2 /2
  MIC: 2 /2
E. coli 8739; 6 µM NH4Cl in MHB medium
  MBC: 2 /2
  MIC: 2 /2
E. coli 8739; 8 µM ZnCl2 in MHB medium
  MBC: 2 /2
  MIC: 2 /2
E. coli 8739; 1 mM MgCl2 in MHB medium
  MBC: 32 /32
  MIC: 32 /32
E. coli 8739; 2 mM CaCl2 in MHB medium
  MBC: 8 /8
  MIC: 8 /8
E. coli 8739; 4.5 mM KCl in MHB medium
  MBC: 2 /2
  MIC: 2 /2
E. coli 8739; 150 mM NaCl in MHB medium
  MBC: 4 /4
  MIC: 4 /4
E. coli 8739; Control, MHB medium
  MBC: 2 /2
  MIC: 2 /2
E. coli 13846; 4 µM FeCl3 in MHB medium
  MBC: 8 /8
  MIC: 8 /8
E. coli 13846; 6 µM NH4Cl in MHB medium
  MBC: 8 /8
  MIC: 8 /8
E. coli 13846; 8 µM ZnCl2 in MHB medium
  MBC: 8 /8
  MIC: 8 /8
E. coli 13846; 1 mM MgCl2 in MHB medium
  MBC: 16 /16
  MIC: 16 /16
E. coli 13846; 2 mM CaCl2 in MHB medium
  MBC: 64 /64
  MIC: 64 /64
E. coli 13846; 4.5 mM KCl in MHB medium
  MBC: 8 /8
  MIC: 8 /8
E. coli 13846; 150 mM NaCl in MHB medium
  MBC: 8
  MIC: 4
E. coli 13846; Control, MHB medium
  MBC: 4 /4
  MIC: 4 /4
E. coli 2340 [2]; 4 µM FeCl3 in MHB medium
  MBC: 4 /4
  MIC: 4 /4
E. coli 2340 [2]; 6 µM NH4Cl in MHB medium
  MBC: 4 /4
  MIC: 4 /4
E. coli 2340 [2]; 8 µM ZnCl2 in MHB medium
  MBC: 4 /4
  MIC: 4 /4
E. coli 2340 [2]; 1 mM MgCl2 in MHB medium
  MBC: 8 /8
  MIC: 8 /8
E. coli 2340 [2]; 2 mM CaCl2 in MHB medium
  MBC: 16 /16
  MIC: 16 /16
E. coli 2340 [2]; 4.5 mM KCl in MHB medium
  MBC: 2 /2
  MIC: 2 /2
E. coli 2340 [2]; 150 mM NaCl in MHB medium
  MBC: 4 /4
  MIC: 4 /4
E. coli 2340 [2]; Control, MHB medium
  MBC: 4 /4
  MIC: 4 /4
[3]; 4 × MIC
  bacteria eradication at 4 × MIC: almost immediate bacteria eradication upon contact
[3]; 10^6 CFU/ml, peptide 1 × MIC to 4 × MIC, sampled 0 to 180 min, colony count
  time to eradicate all cells: ≤ 10 min
[3]; at their MICs, three types of E. coli
  time to completely clear the bacteria: ≤ 1 h
[4]
  outer membrane permeabilisation of the tested E. coli strains: did not induce significant changes
[5]
  concentration of complete retardation of plasmid DNA: 16 µM
E. coli 2340 [6]
  survival rate of infected larvae: 90%
[7]
  α helix (%) NH4AC: 31.95%
  α helix (%) TFE: 95.28%
[7]; LPS (O26:B6, 100 µM) in 10 mM NH4AC, CD, K2D3 prediction
  α helix content in the presence of LPS: 95.44%
Tested E. coli strains
  changes in OD values in the ONPG assay (release of cytoplasmic beta-galactosidase): did not induce obvious changes in OD values

## FFPKVAGVAAKV_KK_FCTISKKC (disulfide) [des-Leu^13, Ala^16-[Lys^4]brevinin−1pl]
[1]
  GM G+: 256 µM
[7]
  α helix (%) NH4AC: 34.65%
  α helix (%) TFE: 95.28%
